The source made the active and inactive calls. No cut-off for these calls is given here.
Assays:
[1] = tested on: Tyrosine-protein kinase ABL1 (Homo sapiens), P00519 [E255K]; assay: Binding affinity to human phosphorylated ABL1 E255K mutant (S229 to K512 residues) expressed in mammalian expression system assessed as residual binding level at 1 uM by Kinomescan method relative to control
Outline: (§1)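 Kinome-wide single-concentration binding screen (KINOMEscan) at 1 μM against a panel of 468 purified kinases and mutants. Read-out is relative binding of each kinase compared with control. Selectivity across the panel was summarised as an S(10) score.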

[2] = tested on: Tyrosine-protein kinase ABL1 (Homo sapiens), P00519 [M351T]; assay: Binding affinity to human phosphorylated ABL1 M351T mutant (S229 to K512 residues) expressed in mammalian expression system assessed as residual binding level at 1 uM by Kinomescan method relative to control
Outline: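 Single-concentration (1 μM) competition-binding screen run by KINOMEscan against a panel of 468 purified kinases and mutants. The read-out is the relative binding activity of the test compound to each kinase.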

[3] = biological target: 5'-AMP-activated protein kinase catalytic subunit alpha-1 (Homo sapiens) (UniProt Q13131); assay: Binding affinity to wild-type human partial length AMPK alpha1 (M1 to E306 residues) expressed in bacterial expression system assessed as residual binding level at 1 uM by Kinomescan method relative to control
Outline: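 Kinome-wide competition binding screen against a panel of 468 purified kinases/mutants, with the test compound at a single concentration of 1 μM. Read-out is the relative binding activity of each kinase in the presence of compound.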

[4] = biological target: Mitogen-activated protein kinase kinase kinase 6 (Homo sapiens) (UniProt O95382); assay: Binding affinity to wild-type human partial length ASK2 (M278 to R972 residues) expressed in mammalian expression system assessed as residual binding level at 1 uM by Kinomescan method relative to control
Outline: (§2)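 Single-concentration KINOMEscan (DiscoverX) binding screen at 1 μM against a panel of 468 purified kinases and mutants. The read-out is binding relative to control.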

[5] = biological target: Calcium/calmodulin-dependent protein kinase type 1B (Homo sapiens) (UniProt Q6P2M8); assay: Binding affinity to wild-type human partial length CAMK1B (W9 to A311 residues) expressed in mammalian expression system assessed as residual binding level at 1 uM by Kinomescan method relative to control
[6] = biological target: Dual specificity protein kinase CLK3 (Homo sapiens) (UniProt P49761); assay: Binding affinity to wild-type human full length CLK3 (M1 to R490 residues) expressed in bacterial expression system assessed as residual binding level at 1 uM by Kinomescan method relative to control
Outline: (§3)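 KINOMEscan competition binding against 468 purified kinases/mutants, test compound at 1 µM; residual binding relative to control.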

[7] = biological target: Death-associated protein kinase 2 (Homo sapiens) (UniProt Q9UIK4); assay: Binding affinity to wild-type human full length DAPK2 (M1 to S370 residues) expressed in bacterial expression system assessed as residual binding level at 1 uM by Kinomescan method relative to control; outline: as §3
[8] = tested on: Epidermal growth factor receptor (Homo sapiens), P00533 [G719S]; assay: Binding affinity to human partial length EGFR G719S mutant (R669 to V1011 residues) expressed in bacterial expression system assessed as residual binding level at 1 uM by Kinomescan method relative to control; outline: as §1
[9] = tested on: Epidermal growth factor receptor (Homo sapiens), P00533 [L858R,T790M]; assay: Binding affinity to human partial length EGFR L858R/T790M double mutant (R669 to V1011 residues) expressed in mammalian expression system assessed as residual binding level at 1 uM by Kinomescan method relative to control; outline: as §1
[10] = biological target: Eukaryotic translation initiation factor 2-alpha kinase 1 (Homo sapiens) (UniProt Q9BQI3); assay: Binding affinity to wild-type human partial length EIF2AK1 (Q147 to E603 residues) expressed in mammalian expression system assessed as residual binding level at 1 uM by Kinomescan method relative to control
[11] = biological target: Myosin light chain kinase family member 4 (Homo sapiens) (UniProt Q86YV6); assay: Binding affinity to wild-type human partial length MYLK4 (V79 to S380 residues) expressed in bacterial expression system assessed as residual binding level at 1 uM by Kinomescan method relative to control
[12] = biological target: Membrane-associated tyrosine- and threonine-specific cdc2-inhibitory kinase (Homo sapiens) (UniProt Q99640); assay: Binding affinity to wild-type human partial length PKMYT1 (A88 to G366 residues) expressed in bacterial expression system assessed as residual binding level at 1 uM by Kinomescan method relative to control
Outline: (§4)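 KINOMEscan competition binding against a panel of 468 purified kinases/mutants, compound tested at 1 μM; readout is relative binding activity versus control.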

[13] = biological target: Protein kinase C epsilon type (Homo sapiens) (UniProt Q02156); assay: Binding affinity to wild-type human partial length PRKCE (A378 to P737 residues) expressed in mammalian expression system assessed as residual binding level at 1 uM by Kinomescan method relative to control; outline: as §4
[14] = biological target: STE20-like serine/threonine-protein kinase (Homo sapiens) (UniProt Q9H2G2); assay: Binding affinity to wild-type human partial length SLK (S14 to A307 residues) expressed in bacterial expression system assessed as residual binding level at 1 uM by Kinomescan method relative to control
[15] = biological target: Testis-specific serine/threonine-protein kinase 3 (Homo sapiens) (UniProt Q96PN8); assay: Binding affinity to wild-type human full length TSSK3 (M1 to T268 residues) expressed in mammalian expression system assessed as residual binding level at 1 uM by Kinomescan method relative to control; outline: as §2
[16] = biological target: Serine/threonine-protein kinase WNK2 (Homo sapiens) (UniProt Q9Y3S1); assay: Binding affinity to wild-type human partial length WNK2 (V47 to D482 residues) expressed in mammalian expression system assessed as residual binding level at 1 uM by Kinomescan method relative to control
[17] = biological target: Serine/threonine-protein kinase 32A (Homo sapiens) (UniProt Q8WU08); assay: Binding affinity to wild-type human full length YANK1 (M1 to L396 residues) expressed in mammalian expression system assessed as residual binding level at 1 uM by Kinomescan method relative to control; outline: as §2
[18] = Half life in Sprague-Dawley rat at 10 mg/kg, po; format: ADME, organism-based; conditions: in vivo
[19] = Cmax in Sprague-Dawley rat at 10 mg/kg, po; format: ADME, organism-based; parameters: dose 10 mg/kg, route oral; conditions: in vivo
Outline: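 Male Sprague-Dawley rats, 6–8 weeks old and fasted overnight, dosed IV at 1 mg/kg or PO at 10 mg/kg. Formulation was 5% DMSO/40% PEG400/55% saline (1 mg/mL). Jugular blood collected on heparin from 1 min to 8 h (IV) or 5 min to 24 h (PO). Plasma separated by centrifugation at 2–8 °C and stored at −80 °C.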

[20] = biological target: T1, Platelet-derived growth factor receptor alpha (Homo sapiens, UniProt P16234); assay: Inhibition of PDGFRalpha autophosphorylation at Y754 residue in human EOL-1 cells up to 300 nM after 2 hrs by Western blot method; format: cell-based
[21] = biological target: T1, Platelet-derived growth factor receptor alpha; assay: Inhibition of PDGFRalpha in human EOL-1 cells assessed as decrease in ERK phosphorylation at T202/Y204 residues after 2 hrs in presence of PDGF-AA by Western blot analysis; format: cell-based

T1 sequence (P16234 whole entry): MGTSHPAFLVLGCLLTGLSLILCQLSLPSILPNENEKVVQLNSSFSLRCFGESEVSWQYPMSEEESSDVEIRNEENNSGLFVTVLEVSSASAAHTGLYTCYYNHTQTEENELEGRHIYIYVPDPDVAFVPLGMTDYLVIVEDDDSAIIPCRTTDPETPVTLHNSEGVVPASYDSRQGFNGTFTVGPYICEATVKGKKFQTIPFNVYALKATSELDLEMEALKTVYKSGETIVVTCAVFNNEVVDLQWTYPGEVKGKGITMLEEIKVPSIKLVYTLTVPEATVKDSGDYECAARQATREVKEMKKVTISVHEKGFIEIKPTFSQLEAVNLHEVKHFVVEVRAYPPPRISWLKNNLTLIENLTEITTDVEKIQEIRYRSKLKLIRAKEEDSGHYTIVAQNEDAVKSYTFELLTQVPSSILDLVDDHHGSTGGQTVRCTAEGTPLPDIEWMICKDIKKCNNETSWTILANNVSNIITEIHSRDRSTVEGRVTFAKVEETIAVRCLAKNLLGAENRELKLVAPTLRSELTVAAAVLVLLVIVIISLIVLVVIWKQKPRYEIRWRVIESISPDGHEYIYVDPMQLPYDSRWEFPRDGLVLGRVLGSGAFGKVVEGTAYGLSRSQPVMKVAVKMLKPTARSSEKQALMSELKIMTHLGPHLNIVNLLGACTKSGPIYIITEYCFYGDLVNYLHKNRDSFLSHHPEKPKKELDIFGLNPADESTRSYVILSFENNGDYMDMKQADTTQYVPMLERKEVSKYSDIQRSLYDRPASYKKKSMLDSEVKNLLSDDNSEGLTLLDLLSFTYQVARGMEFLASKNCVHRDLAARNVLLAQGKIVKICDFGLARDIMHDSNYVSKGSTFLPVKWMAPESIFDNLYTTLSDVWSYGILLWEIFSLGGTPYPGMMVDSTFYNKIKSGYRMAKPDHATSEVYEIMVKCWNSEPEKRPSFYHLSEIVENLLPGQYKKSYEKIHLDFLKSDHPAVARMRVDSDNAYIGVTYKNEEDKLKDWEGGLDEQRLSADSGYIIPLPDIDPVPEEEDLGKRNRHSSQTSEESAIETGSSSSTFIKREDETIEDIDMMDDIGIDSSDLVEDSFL
Sequence of Death-associated protein kinase 2 (Homo sapiens) (Q9UIK4 whole entry, looked up, the tested form may be a part): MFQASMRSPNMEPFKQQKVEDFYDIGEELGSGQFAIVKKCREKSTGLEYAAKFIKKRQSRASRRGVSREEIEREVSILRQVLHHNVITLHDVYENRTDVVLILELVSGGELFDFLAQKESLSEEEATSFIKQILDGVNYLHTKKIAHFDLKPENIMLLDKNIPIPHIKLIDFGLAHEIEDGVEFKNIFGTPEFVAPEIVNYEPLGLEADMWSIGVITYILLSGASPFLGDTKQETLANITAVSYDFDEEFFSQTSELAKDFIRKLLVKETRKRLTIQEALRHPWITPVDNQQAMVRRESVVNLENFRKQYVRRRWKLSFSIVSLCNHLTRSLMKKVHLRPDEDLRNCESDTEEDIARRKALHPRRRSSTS
Sequence of Myosin light chain kinase family member 4 (Homo sapiens) (Q86YV6 whole entry, the tested form may be a part): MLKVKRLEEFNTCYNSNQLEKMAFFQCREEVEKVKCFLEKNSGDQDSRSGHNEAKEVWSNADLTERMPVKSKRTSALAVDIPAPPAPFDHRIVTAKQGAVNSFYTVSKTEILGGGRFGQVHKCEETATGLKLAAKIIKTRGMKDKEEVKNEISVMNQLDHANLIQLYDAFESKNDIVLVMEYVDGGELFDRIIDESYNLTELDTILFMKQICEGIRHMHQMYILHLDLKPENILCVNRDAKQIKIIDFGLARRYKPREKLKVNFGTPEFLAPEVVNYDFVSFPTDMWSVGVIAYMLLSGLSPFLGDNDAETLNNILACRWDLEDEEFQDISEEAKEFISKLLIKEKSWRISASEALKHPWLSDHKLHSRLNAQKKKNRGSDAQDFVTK
Sequence of Testis-specific serine/threonine-protein kinase 3 (Homo sapiens) (Q96PN8 whole entry, the tested form may be a part): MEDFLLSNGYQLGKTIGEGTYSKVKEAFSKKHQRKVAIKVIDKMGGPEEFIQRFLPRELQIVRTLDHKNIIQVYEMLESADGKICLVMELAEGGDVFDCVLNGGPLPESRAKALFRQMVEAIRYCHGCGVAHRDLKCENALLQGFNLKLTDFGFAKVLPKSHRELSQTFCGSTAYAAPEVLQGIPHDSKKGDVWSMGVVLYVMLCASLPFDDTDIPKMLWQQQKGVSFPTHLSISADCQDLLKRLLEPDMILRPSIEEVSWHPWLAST
Sequence of Calcium/calmodulin-dependent protein kinase type 1B (Homo sapiens) (Q6P2M8 whole entry, the tested form may be a part): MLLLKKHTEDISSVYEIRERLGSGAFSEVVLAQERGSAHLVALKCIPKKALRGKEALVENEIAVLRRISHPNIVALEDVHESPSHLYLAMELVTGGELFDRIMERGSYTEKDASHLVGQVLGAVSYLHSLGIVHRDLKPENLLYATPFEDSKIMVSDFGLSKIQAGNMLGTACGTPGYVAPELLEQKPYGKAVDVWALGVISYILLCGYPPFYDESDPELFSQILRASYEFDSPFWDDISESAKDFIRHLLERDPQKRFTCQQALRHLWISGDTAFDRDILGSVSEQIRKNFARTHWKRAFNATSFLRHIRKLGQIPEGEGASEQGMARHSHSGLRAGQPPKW
Sequence of Dual specificity protein kinase CLK3 (Homo sapiens) (P49761 whole entry, looked up, the tested form may be a part): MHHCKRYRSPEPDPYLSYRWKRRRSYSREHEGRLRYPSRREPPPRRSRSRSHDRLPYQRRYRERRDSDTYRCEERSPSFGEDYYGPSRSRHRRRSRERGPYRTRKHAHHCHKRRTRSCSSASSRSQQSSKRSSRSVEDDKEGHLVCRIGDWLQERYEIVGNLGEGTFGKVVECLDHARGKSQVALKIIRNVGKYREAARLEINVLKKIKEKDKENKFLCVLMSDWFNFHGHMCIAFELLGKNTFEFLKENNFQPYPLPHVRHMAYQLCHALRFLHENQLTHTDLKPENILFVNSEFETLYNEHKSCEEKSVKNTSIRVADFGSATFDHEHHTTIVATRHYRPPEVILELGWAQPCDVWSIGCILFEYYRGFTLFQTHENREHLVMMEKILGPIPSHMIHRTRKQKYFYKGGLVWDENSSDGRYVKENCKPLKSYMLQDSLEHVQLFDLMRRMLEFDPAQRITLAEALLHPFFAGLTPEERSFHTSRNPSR
Sequence of Mitogen-activated protein kinase kinase kinase 6 (Homo sapiens) (O95382 whole entry, the tested form may be a part): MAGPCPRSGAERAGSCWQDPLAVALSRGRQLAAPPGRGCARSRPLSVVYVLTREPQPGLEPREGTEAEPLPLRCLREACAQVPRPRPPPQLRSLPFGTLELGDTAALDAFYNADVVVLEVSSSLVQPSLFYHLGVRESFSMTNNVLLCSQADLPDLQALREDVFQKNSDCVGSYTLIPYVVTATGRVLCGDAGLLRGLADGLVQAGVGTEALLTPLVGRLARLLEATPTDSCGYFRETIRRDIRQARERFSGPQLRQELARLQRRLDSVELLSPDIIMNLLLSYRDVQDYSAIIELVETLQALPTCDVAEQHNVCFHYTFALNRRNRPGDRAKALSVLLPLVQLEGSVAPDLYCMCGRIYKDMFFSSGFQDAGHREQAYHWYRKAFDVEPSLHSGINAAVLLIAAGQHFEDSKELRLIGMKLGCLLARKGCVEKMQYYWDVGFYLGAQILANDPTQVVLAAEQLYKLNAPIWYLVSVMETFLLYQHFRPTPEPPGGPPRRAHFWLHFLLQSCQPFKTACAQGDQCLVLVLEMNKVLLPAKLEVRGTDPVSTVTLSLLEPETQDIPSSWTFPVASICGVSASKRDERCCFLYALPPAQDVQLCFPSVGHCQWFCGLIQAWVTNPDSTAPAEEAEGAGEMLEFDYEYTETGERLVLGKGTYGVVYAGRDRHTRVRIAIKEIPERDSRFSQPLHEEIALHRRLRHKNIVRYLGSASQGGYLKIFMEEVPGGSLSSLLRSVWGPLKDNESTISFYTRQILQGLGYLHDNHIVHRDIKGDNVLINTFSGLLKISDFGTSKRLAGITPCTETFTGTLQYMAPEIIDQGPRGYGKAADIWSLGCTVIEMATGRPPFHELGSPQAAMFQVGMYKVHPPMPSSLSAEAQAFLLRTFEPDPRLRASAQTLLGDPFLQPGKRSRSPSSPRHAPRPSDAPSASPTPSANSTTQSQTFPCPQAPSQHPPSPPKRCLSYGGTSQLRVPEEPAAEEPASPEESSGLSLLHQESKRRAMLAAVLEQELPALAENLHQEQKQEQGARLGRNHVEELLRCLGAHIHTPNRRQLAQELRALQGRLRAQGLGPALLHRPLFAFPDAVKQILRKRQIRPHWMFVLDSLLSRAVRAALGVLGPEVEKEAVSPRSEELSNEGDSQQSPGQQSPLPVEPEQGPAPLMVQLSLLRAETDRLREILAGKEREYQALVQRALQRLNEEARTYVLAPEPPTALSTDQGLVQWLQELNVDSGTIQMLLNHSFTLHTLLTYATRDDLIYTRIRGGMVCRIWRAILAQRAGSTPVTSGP
Sequence of Protein kinase C epsilon type (Homo sapiens) (Q02156 whole entry, the tested form may be a part): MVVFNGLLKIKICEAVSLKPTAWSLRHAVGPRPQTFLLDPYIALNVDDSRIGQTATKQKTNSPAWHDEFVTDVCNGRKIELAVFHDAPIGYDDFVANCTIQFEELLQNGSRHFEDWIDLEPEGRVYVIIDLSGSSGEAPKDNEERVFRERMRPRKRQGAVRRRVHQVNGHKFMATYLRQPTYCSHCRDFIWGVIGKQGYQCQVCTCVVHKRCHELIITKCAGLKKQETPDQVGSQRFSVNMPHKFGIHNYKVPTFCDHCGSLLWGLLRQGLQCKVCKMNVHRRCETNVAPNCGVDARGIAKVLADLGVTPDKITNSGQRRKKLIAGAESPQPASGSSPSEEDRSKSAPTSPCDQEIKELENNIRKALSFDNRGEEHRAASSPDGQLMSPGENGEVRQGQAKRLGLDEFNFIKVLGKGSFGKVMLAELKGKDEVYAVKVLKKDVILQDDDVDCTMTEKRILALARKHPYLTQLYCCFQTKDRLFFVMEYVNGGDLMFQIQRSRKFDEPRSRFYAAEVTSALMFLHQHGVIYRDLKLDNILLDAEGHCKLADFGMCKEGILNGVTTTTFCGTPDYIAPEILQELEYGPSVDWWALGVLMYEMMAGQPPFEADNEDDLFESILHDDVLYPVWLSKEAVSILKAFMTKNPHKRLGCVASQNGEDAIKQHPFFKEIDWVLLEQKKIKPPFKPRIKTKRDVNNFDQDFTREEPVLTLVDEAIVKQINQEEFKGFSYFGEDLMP

Cc1ccc(NC(=O)c2ccc(CN(CCN(C)C)C(=O)c3cccnc3)cc2)cc1Nc1nccc(-c2cccnc2)n1 gave an Activity [1] of 80%, an Activity [2] of 77% and an Activity [3] of 92%. For the same compound, the Activity [4] was 100%, the Activity [5] was 90% and the Activity [6] was 94%. The Activity [7] was 94%, the Activity [8] was 85% and the Activity [9] was 94%. It also gave an Activity [10] of 100%, an Activity [11] of 76% and an Activity [12] of 84%. For the same compound, the Activity [13] was 80%, the Activity [14] was 100% and the Activity [15] was 100%. For the same compound, the Activity [16] was 100%, the Activity [17] was 100% and the half-life [18] was 2.03 h. For the same compound, the Cmax [19] was 28.9 ng/mL, the inhibition [20] was “inactive” and the inhibition [21] was “Dose-dependent effect”.
